Columns and labels:
Format in all cases: toxicity, cell-based
HEK-293T = test: Incucyte cell viability with HEK293T; details: human, 10 µM, compound concentration 10 uM; note: filed as whole numbers so only -1 and 0 and 1 occur
U2OS = test: Incucyte cell viability with U2OS; details: human, 10 µM, compound concentration 10 uM; note: filed as whole numbers so only -1 and 0 and 1 occur
Fibroblast = test: Multiplex assay against human fibroblast
Procedure, shortened: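 At seeding, live cells were stained with Hoechst33342, BioTracker Green Microtubule Cytoskeleton Dye, MitoTracker Red and Annexin V Alexa Fluor 680. After compound addition they were imaged on a CQ1 microscope at 37°C and 5% CO2, and CellPathfinder machine-learning gating sorted them into Hoechst high-intensity objects or normal cells, with normal cells further split into healthy, pyknosed or fragmented nuclei and pyknosed cells into mitotic or apoptotic. Tubulin, mitochondrial-mass and membrane-permeability phenotypes are given as per cents of cells with healthy nuclei.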

[1] = 0 h, replicate number 1, timepoint 0 hours
[2] = 12 h, replicate number 1, timepoint 12 hours
[3] = 18 h, replicate number 1, timepoint 18 hours
[4] = 24 h, replicate number 1, timepoint 24 hours
[5] = 12 h, 1 µM, compound concentration 1 uM, replicate 1
[6] = 12 h, 1 µM, compound concentration 1 uM, replicate 2
[7] = 12 h, 10 µM, compound concentration 10 uM, replicate 1
[8] = 12 h, 10 µM, compound concentration 10 uM, replicate 2
[9] = 24 h, 1 µM, compound concentration 1 uM, replicate 1
[10] = 24 h, 1 µM, compound concentration 1 uM, replicate 2
[11] = 24 h, 10 µM, compound concentration 10 uM, replicate 1
[12] = 24 h, 10 µM, compound concentration 10 uM, replicate 2
[13] = 48 h, 1 µM, compound concentration 1 uM, replicate 1
[14] = 48 h, 1 µM, compound concentration 1 uM, replicate 2
[15] = 48 h, 10 µM, compound concentration 10 uM, replicate 1
[16] = 48 h, 10 µM, compound concentration 10 uM, replicate 2

CC(C)N1CCC(C)(C)c2cc(C#Cc3ccc(C(=O)O)cc3)ccc21
Growth Rate (HEK-293T; [1]): 1
Growth Rate (HEK-293T; 0 h, replicate number 2, timepoint 0 hours): 0
Growth Rate (HEK-293T; 6 h, replicate number 1, timepoint 6 hours): 1
Growth Rate (HEK-293T; [2]): 0
Growth Rate (HEK-293T; [3]): 0
Growth Rate (HEK-293T; [4]): 0
Growth Rate (U2OS; [1]): 0
Growth Rate (U2OS; 6 h, replicate number 2, timepoint 6 hours): 0
Growth Rate (U2OS; [2]): 1
Growth Rate (U2OS; [3]): 1
Growth Rate (U2OS; [4]): 1
Population Apoptotic (%) (Fibroblast; [5]): 89%
Population Fragmented Nuclei (%) (Fibroblast; [5]): 42%
Population Healthy Nuclei (%) (Fibroblast; [5]): 41%
Population Hoechst High Intensity Objects (%) (Fibroblast; [5]): 41%
Population Membrane Permeable-Phenotype (%) (Fibroblast; [5]): 30%
Population Mitochondria Different-Phenotype (%) (Fibroblast; [5]): 6%
Population Mitotic Cells (%) (Fibroblast; [5]): 10%
Population Normal (%) (Fibroblast; [5]): 58%
Population Pyknosed Nuclei (%) (Fibroblast; [5]): 15%
Population Tubulin-Different-Phenotype (%) (Fibroblast; [5]): 46%
Total Cell Count (Fibroblast; [5]): 207
Population Apoptotic (%) (Fibroblast; [6]): 20%
Population Fragmented Nuclei (%) (Fibroblast; [6]): 16%
Population Healthy Nuclei (%) (Fibroblast; [6]): 75%
Population Hoechst High Intensity Objects (%) (Fibroblast; [6]): 13%
Population Membrane Permeable-Phenotype (%) (Fibroblast; [6]): 6%
Population Mitochondria Different-Phenotype (%) (Fibroblast; [6]): 15%
Population Mitotic Cells (%) (Fibroblast; [6]): 80%
Population Normal (%) (Fibroblast; [6]): 86%
Population Pyknosed Nuclei (%) (Fibroblast; [6]): 8%
Population Tubulin-Different-Phenotype (%) (Fibroblast; [6]): 20%
Total Cell Count (Fibroblast; [6]): 69
Population Apoptotic (%) (Fibroblast; [7]): 75%
Population Fragmented Nuclei (%) (Fibroblast; [7]): 89%
Population Healthy Nuclei (%) (Fibroblast; [7]): 6%
Population Hoechst High Intensity Objects (%) (Fibroblast; [7]): 76%
Population Membrane Permeable-Phenotype (%) (Fibroblast; [7]): 14%
Population Mitochondria Different-Phenotype (%) (Fibroblast; [7]): 0%
Population Mitotic Cells (%) (Fibroblast; [7]): 25%
Population Normal (%) (Fibroblast; [7]): 23%
Population Pyknosed Nuclei (%) (Fibroblast; [7]): 3%
Population Tubulin-Different-Phenotype (%) (Fibroblast; [7]): 7%
Total Cell Count (Fibroblast; [7]): 898
Population Apoptotic (%) (Fibroblast; [8]): 0%
Population Fragmented Nuclei (%) (Fibroblast; [8]): 55%
Population Healthy Nuclei (%) (Fibroblast; [8]): 44%
Population Hoechst High Intensity Objects (%) (Fibroblast; [8]): 71%
Population Membrane Permeable-Phenotype (%) (Fibroblast; [8]): 4%
Population Mitochondria Different-Phenotype (%) (Fibroblast; [8]): 14%
Population Mitotic Cells (%) (Fibroblast; [8]): 0%
Population Normal (%) (Fibroblast; [8]): 28%
Population Pyknosed Nuclei (%) (Fibroblast; [8]): 0%
Population Tubulin-Different-Phenotype (%) (Fibroblast; [8]): 28%
Total Cell Count (Fibroblast; [8]): 327
Population Apoptotic (%) (Fibroblast; [9]): 85%
Population Fragmented Nuclei (%) (Fibroblast; [9]): 39%
Population Healthy Nuclei (%) (Fibroblast; [9]): 48%
Population Hoechst High Intensity Objects (%) (Fibroblast; [9]): 41%
Population Membrane Permeable-Phenotype (%) (Fibroblast; [9]): 29%
Population Mitochondria Different-Phenotype (%) (Fibroblast; [9]): 1%
Population Mitotic Cells (%) (Fibroblast; [9]): 14%
Population Normal (%) (Fibroblast; [9]): 58%
Population Pyknosed Nuclei (%) (Fibroblast; [9]): 11%
Population Tubulin-Different-Phenotype (%) (Fibroblast; [9]): 38%
Total Cell Count (Fibroblast; [9]): 202
Population Apoptotic (%) (Fibroblast; [10]): 50%
Population Fragmented Nuclei (%) (Fibroblast; [10]): 18%
Population Healthy Nuclei (%) (Fibroblast; [10]): 76%
Population Hoechst High Intensity Objects (%) (Fibroblast; [10]): 4%
Population Membrane Permeable-Phenotype (%) (Fibroblast; [10]): 3%
Population Mitochondria Different-Phenotype (%) (Fibroblast; [10]): 10%
Population Mitotic Cells (%) (Fibroblast; [10]): 50%
Population Normal (%) (Fibroblast; [10]): 95%
Population Pyknosed Nuclei (%) (Fibroblast; [10]): 5%
Population Tubulin-Different-Phenotype (%) (Fibroblast; [10]): 18%
Total Cell Count (Fibroblast; [10]): 81
Population Apoptotic (%) (Fibroblast; [11]): 72%
Population Fragmented Nuclei (%) (Fibroblast; [11]): 86%
Population Healthy Nuclei (%) (Fibroblast; [11]): 7%
Population Hoechst High Intensity Objects (%) (Fibroblast; [11]): 78%
Population Membrane Permeable-Phenotype (%) (Fibroblast; [11]): 33%
Population Mitochondria Different-Phenotype (%) (Fibroblast; [11]): 0%
Population Mitotic Cells (%) (Fibroblast; [11]): 27%
Population Normal (%) (Fibroblast; [11]): 21%
Population Pyknosed Nuclei (%) (Fibroblast; [11]): 5%
Population Tubulin-Different-Phenotype (%) (Fibroblast; [11]): 20%
Total Cell Count (Fibroblast; [11]): 921
Population Apoptotic (%) (Fibroblast; [12]): 100%
Population Fragmented Nuclei (%) (Fibroblast; [12]): 49%
Population Healthy Nuclei (%) (Fibroblast; [12]): 47%
Population Hoechst High Intensity Objects (%) (Fibroblast; [12]): 66%
Population Membrane Permeable-Phenotype (%) (Fibroblast; [12]): 3%
Population Mitochondria Different-Phenotype (%) (Fibroblast; [12]): 3%
Population Mitotic Cells (%) (Fibroblast; [12]): 0%
Population Normal (%) (Fibroblast; [12]): 33%
Population Pyknosed Nuclei (%) (Fibroblast; [12]): 2%
Population Tubulin-Different-Phenotype (%) (Fibroblast; [12]): 26%
Total Cell Count (Fibroblast; [12]): 352
Population Apoptotic (%) (Fibroblast; [13]): 57%
Population Fragmented Nuclei (%) (Fibroblast; [13]): 47%
Population Healthy Nuclei (%) (Fibroblast; [13]): 45%
Population Hoechst High Intensity Objects (%) (Fibroblast; [13]): 45%
Population Membrane Permeable-Phenotype (%) (Fibroblast; [13]): 29%
Population Mitochondria Different-Phenotype (%) (Fibroblast; [13]): 0%
Population Mitotic Cells (%) (Fibroblast; [13]): 42%
Population Normal (%) (Fibroblast; [13]): 54%
Population Pyknosed Nuclei (%) (Fibroblast; [13]): 6%
Population Tubulin-Different-Phenotype (%) (Fibroblast; [13]): 29%
Total Cell Count (Fibroblast; [13]): 202
Population Apoptotic (%) (Fibroblast; [14]): 0%
Population Fragmented Nuclei (%) (Fibroblast; [14]): 57%
Population Healthy Nuclei (%) (Fibroblast; [14]): 42%
Population Hoechst High Intensity Objects (%) (Fibroblast; [14]): 35%
Population Membrane Permeable-Phenotype (%) (Fibroblast; [14]): 14%
Population Mitochondria Different-Phenotype (%) (Fibroblast; [14]): 5%
Population Mitotic Cells (%) (Fibroblast; [14]): 100%
Population Normal (%) (Fibroblast; [14]): 64%
Population Pyknosed Nuclei (%) (Fibroblast; [14]): 0%
Population Tubulin-Different-Phenotype (%) (Fibroblast; [14]): 25%
Total Cell Count (Fibroblast; [14]): 198
Population Apoptotic (%) (Fibroblast; [15]): 60%
Population Fragmented Nuclei (%) (Fibroblast; [15]): 90%
Population Healthy Nuclei (%) (Fibroblast; [15]): 6%
Population Hoechst High Intensity Objects (%) (Fibroblast; [15]): 77%
Population Membrane Permeable-Phenotype (%) (Fibroblast; [15]): 25%
Population Mitochondria Different-Phenotype (%) (Fibroblast; [15]): 0%
Population Mitotic Cells (%) (Fibroblast; [15]): 40%
Population Normal (%) (Fibroblast; [15]): 22%
Population Pyknosed Nuclei (%) (Fibroblast; [15]): 2%
Population Tubulin-Different-Phenotype (%) (Fibroblast; [15]): 18%
Total Cell Count (Fibroblast; [15]): 1050
Population Apoptotic (%) (Fibroblast; [16]): 0%
Population Fragmented Nuclei (%) (Fibroblast; [16]): 93%
Population Hoechst High Intensity Objects (%) (Fibroblast; [16]): 84%
Population Membrane Permeable-Phenotype (%) (Fibroblast; [16]): 20%
Population Mitochondria Different-Phenotype (%) (Fibroblast; [16]): 10%
Population Mitotic Cells (%) (Fibroblast; [16]): 0%
Population Normal (%) (Fibroblast; [16]): 15%
Population Pyknosed Nuclei (%) (Fibroblast; [16]): 0%
Population Tubulin-Different-Phenotype (%) (Fibroblast; [16]): 10%
Total Cell Count (Fibroblast; [16]): 961
